# Sampled rows, rich in hits. Any-hit rate of the full collection: about 3.5%.
# RGS4 pot = RGS4 potentiation or activation. AID 463111. B-score at 10 µM. HEK293 M3R/inducible RGS4, carbachol calcium flux Fluo4; stronger effect = lower value. actives 0.92% (n = 310,000);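 active means B-score of the integrated calcium signal more than 4 SD below the library mean, with starting fluorescence not abnormally high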;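 further: negative B-score means reduced calcium response which marks RGS4 activation or potentiation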
#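 Test system: HEK293 cells with stable M3R and inducible RGS4; also added: carbachol at ECmax as muscarinic agonist stimulus; schedule: dye loading 30 min 37 °C, buffer rest 30 min RT; technique: kinetic calcium fluorescence imaging with Fluo4-AM dye, 2 µM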
# MrgX1 allo act = human MrgX1 positive allosteric modulation, primary screen; B-score at 10 µM; Q96LB2; actives 0.63% (n = 310,000); MrgX1-HEK293, Fluo-4 calcium flux, FDSS; stronger effect = higher value; AID 588675;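 active means plate-corrected calcium response at least 3 library SD above typical, normal starting fluorescence, not activating the receptor alone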;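 further: compound read alongside a low EC10 to EC30 dose of BAM8-22 agonist; peak minus trough fluorescence over baseline measured at the second addition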
# Target sequence (Q96LB2 whole entry, looked up): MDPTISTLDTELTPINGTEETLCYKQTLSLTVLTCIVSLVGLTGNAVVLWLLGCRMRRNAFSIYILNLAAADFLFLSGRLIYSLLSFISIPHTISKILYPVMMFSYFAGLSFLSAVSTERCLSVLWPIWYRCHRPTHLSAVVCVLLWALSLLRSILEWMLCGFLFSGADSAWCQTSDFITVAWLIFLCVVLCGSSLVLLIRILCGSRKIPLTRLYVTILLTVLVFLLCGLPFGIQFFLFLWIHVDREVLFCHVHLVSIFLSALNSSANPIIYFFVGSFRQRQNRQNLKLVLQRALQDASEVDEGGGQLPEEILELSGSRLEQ
# MrgX1 antagonist = human MrgX1 receptor antagonism, primary screen. Q96LB2. MRGX1-HEK293 calcium flux, Fluo-4, BAM8-22 antagonism; stronger effect = lower value. actives 1.3% (n = 310,000). B-score at 10 µM;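 active means calcium-response B-score plate-corrected more than 3 library SD below zero, starting fluorescence within 5 deviations, no agonist response on first addition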;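 further: peak minus trough fluorescence over baseline after final BAM8-22 challenge near maximal dose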
# MrgX1 agonist = activates human MrgX1 receptor signaling | Q96LB2 | MrgX1-HEK293 cells, Fluo-4 calcium fluorescence, agonist mode; stronger effect = higher value | B-score at 10 µM | actives 0.44% (n = 310,000) | AID 588627;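 active means calcium response B-score plate-corrected fluorescence ratio at least 3 library SD, with starting fluorescence B-score inside 5 SD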
#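 Test system: HEK293 cells stably expressing human MrgX1 receptor; Input: fifteen thousand cells per well; Dosing: compound delivered in addition one of three; Schedule: overnight seeding, then 1 h dark dye loading; Technique: Fluo-4 NW calcium fluorescence; Measure: B-scored fluorescence response ratio; Controls: positive and negative controls per plate.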
# RGS4 inh = human RGS4 inhibition | HEK293 M3R/RGS4 inducible, Fluo-4 calcium flux; stronger effect = higher value; triggered by carbachol at its EC20 | B-score at 10 µM | actives 0.45% (n = 310,000);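 active means B-score, a plate-corrected calcium signal, over three deviations above library mean, with baseline fluorescence within five deviations of library mean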;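 further: RGS4 expression induced by doxycycline in cells with stable M3 receptor; B-score is computed from the integrated fluorescence ratio over baseline after carbachol; higher B-score means a larger calcium signal and so more RGS4 inhibition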
# Target sequence (P49798 whole entry, looked up): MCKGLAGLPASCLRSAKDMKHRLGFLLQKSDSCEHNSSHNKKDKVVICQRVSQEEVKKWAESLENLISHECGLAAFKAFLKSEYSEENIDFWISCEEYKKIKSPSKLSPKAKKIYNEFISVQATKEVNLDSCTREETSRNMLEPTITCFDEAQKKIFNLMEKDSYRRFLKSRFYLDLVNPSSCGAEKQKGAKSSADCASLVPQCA
# MrgX1 antag conf = reconfirmed antagonist of human MrgX1 receptor signaling | shares compounds with MrgX1 antagonist | MrgX1-HEK293, BAM8-22 calcium flux, Fluo-4; stronger effect = lower value | remaining BAM8-22 calcium response % of control (stronger effect = lower value), % at 10 µM | actives 19% (n = 2,300) | AID 602420;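 active means remaining agonist calcium response no higher than 100% minus 3 SD of agonist-only control wells, with starting fluorescence near control levels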;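 further: agonist BAM8-22 given at a near maximal EC90 to ECmax level; peak minus minimum fluorescence divided by baseline after agonist addition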
# HEK293 Ca flux = MrgX1 antagonist counter-screen hit in parental HEK293 cells; fluorescence ratio F(max-min)/F0 at 10 µM; actives 2% (n = 4,000); shares compounds with MrgX1 antagonist; AID 624111; Fluo-4 calcium fluorescence, FDSS;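 active means duplicate-averaged calcium fluorescence ratio at least three times the standard deviation of buffer wells, a nonspecific response in parental cells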
# HEK293 Ca counter = counter-screen for MrgX1 allosteric activators: effect in parental HEK293 cells; shares compounds with MrgX1 antagonist; parental HEK293 calcium flux, Fluo-4 fluorescence ratio; stronger effect = higher value; fluorescence ratio F(max-min)/F0 at 10 µM; actives 0.4% (n = 4,000); AID 624114;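 active means calcium fluorescence ratio, averaged over duplicates, at least 3 SD of the buffer-well ratio, meaning a nonspecific response in receptor-free cells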;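 further: untransfected parental HEK293 lacking MrgX1 used as counterscreen for MrgX1 allosteric activators; fluorescence change taken during the second addition on a kinetic imager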
# HEK293 Ca cntr2 = activity in parental HEK293 cells lacking MrgX1 receptor; shares compounds with MrgX1 antagonist; actives 8.7% (n = 4,000); Fluo-4 calcium fluorescence (FDSS); stronger effect = higher value; fluorescence ratio F(max-min)/F0 at 10 µM; AID 624115;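 active means calcium fluorescence ratio at least three times the spread of buffer wells, meaning a non-specific response in parental cells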
# * marks the source's active call; other numbers are inactive results; i = inactive; . = no result shown.
SMILES,RGS4 pot,MrgX1 allo act,MrgX1 antagonist,MrgX1 agonist,RGS4 inh,MrgX1 antag conf,HEK293 Ca flux,HEK293 Ca counter,HEK293 Ca cntr2
Cc1ccc(-c2ccc(OC(=O)c3ccc(=O)[nH]c3)c(C)c2)cc1,i,i,i,i,i,.,.,.,.
COc1ccc(NC(=O)Cc2coc3ccc4ccccc4c23)cc1S(=O)(=O)N1CCOCC1,i,i,-6.7*,i,i,i,i,i,i
COc1ccc(OC)c(NC(=O)NC2CCCCCCC2)c1,i,i,i,i,i,.,.,.,.
Oc1cc(O)cc(-c2cc3ccc(O)cc3o2)c1,i,i,-6*,i,i,i,i,i,i
Cc1nn(-c2ccccc2)c2nc(-c3ccncc3)cc(C(=O)NCc3ccco3)c12,i,i,-5.9*,i,i,i,i,i,i
CC(C)S(=O)(=O)CC(=O)c1ccc(Cl)cc1,i,i,i,i,i,.,.,.,.
O=S(=O)(c1ccc(Cl)c(C(F)(F)F)c1)N1CCN(CC(O)COc2ccccc2F)CC1 (stereo not drawn),i,i,i,i,i,.,.,.,.
CC(NC(=O)CSc1nnc(-c2cccnc2)n1N)c1ccccc1 (stereo not drawn),i,i,-4.6*,i,i,i,i,i,i
CCc1ccc(NC(=O)CCC(=O)N2CCSc3ccccc32)cc1,i,i,-5.2*,i,i,i,i,i,i
Cc1cccc(CNC(=O)Cn2ccc3cc(S(=O)(=O)N4CCCC4)ccc32)c1,i,i,-6.8*,i,i,i,i,i,i
Cc1c(NC(=O)C2(c3ccc(Cl)cc3)CCCC2)c(=O)n(-c2ccccc2)n1C,i,i,i,i,i,.,.,.,.
Cc1cc(Oc2ccccc2)nc(-c2ccccc2)n1,i,i,-4.5*,i,i,i,i,i,i
CCOc1ccc(N(C(=O)c2ccc(S(=O)(=O)N3CCCC3)cc2)C2C=CS(=O)(=O)C2)cc1 (stereo not drawn),i,i,i,i,i,.,.,.,.
CCCCOc1cccc(C(=O)Nc2ccc(S(=O)(=O)Nc3nnc(CC)s3)cc2)c1,i,i,i,i,i,.,.,.,.
O=C(COC(=O)c1cccs1)c1ccc2ccccc2c1,i,i,-5.6*,i,i,i,i,i,i
Cc1ccc(C(=O)NCc2ccco2)cc1S(=O)(=O)N1CCCCC1,i,i,-6.7*,i,i,i,i,i,i
Cc1ccc(Cl)cc1NC(=S)N/N=C/c1cccc2ccccc12,i,i,i,i,i,.,.,.,.
Cc1cccc(CN2CCN(C(=S)Nc3ccccc3)CC2)c1,i,i,-5*,i,i,i,i,i,i
COCCNC(=O)Cn1nc(-c2ccc(C)cc2)ccc1=O,i,i,i,i,i,.,.,.,.
Cc1cc(=O)oc2c3c(cc(OCC(=O)NCc4ccncc4)c12)OC(C)(C)CC3,i,i,-4.9*,i,i,76%*,i,i,i
COc1cc(C2C(C#N)=C(N)N(N(C)C)C3=C2C(=O)CCC3)ccc1O (stereo not drawn),i,i,i,i,i,.,.,.,.
O=C(Nc1cccc([N+](=O)[O-])c1)c1ccc2ccccc2c1O,i,i,i,i,i,.,.,.,.
COc1ccc(NC(=O)CN(C)C(=O)c2c(-c3c(F)cccc3Cl)noc2C)cc1,i,i,i,i,i,.,.,.,.
CN(C)S(=O)(=O)c1cccc(NC(=O)c2ccc(COc3ccccc3)cc2)c1,-7.2*,i,-4.8*,i,i,57%*,i,i,i
Cc1cccc(NC(=O)c2ccc(CN3CCN(Cc4ccccc4)CC3)cc2)c1,i,i,-7.9*,i,i,i,i,i,i
SMILES,RGS4 pot,MrgX1 allo act,MrgX1 antagonist,MrgX1 agonist,RGS4 inh,MrgX1 antag conf,HEK293 Ca flux,HEK293 Ca counter,HEK293 Ca cntr2
CC(C)Cc1ccc(C(C)C(=O)Nc2nccs2)cc1 (stereo not drawn),i,i,-4.7*,i,i,72%*,i,i,i
CC(=O)N1CCSc2ccc(S(=O)(=O)NCCc3cccc(C)c3)cc21,i,i,i,i,i,.,.,.,.
CCCCCCOc1ccc(/C(N)=N/O)cc1,i,i,i,i,i,.,.,.,.
CCOc1cc(CNc2ccc(S(N)(=O)=O)cc2)cc(Cl)c1OC,i,i,i,i,i,.,.,.,.
CCOc1cc(C(=O)Nn2cnnc2)cc(OCC)c1OCC,i,i,-4.6*,i,i,i,i,i,i
CSc1ncccc1C(=O)Nc1nnc(C2CC2)s1,i,i,-4.6*,i,i,i,i,i,i
O=C(COC(=O)c1cnccn1)NCCc1ccc(Cl)cc1Cl,i,i,-5.9*,i,i,i,i,i,i
CS(=O)(=O)N1CCC(Oc2ccccc2C(=O)N2CCCCC2CO)CC1 (stereo not drawn),i,i,-4.6*,i,i,i,i,i,i
CCN(CC)S(=O)(=O)c1ccc(OC(C)C)nc1,i,i,-5.9*,i,i,i,i,i,i
COc1ccc(NC(=O)c2cc3cccc(OC)c3oc2=Nc2ccc(C(=O)O)cc2)cc1OC,i,.,.,.,i,.,.,.,.
O=C(COC(=O)c1cnccn1)Nc1ncc(Cl)cc1Cl,i,i,i,i,i,.,.,.,.
CC(C)N1CCc2c(sc(NC(=O)c3nc4ccccc4s3)c2C(N)=O)C1,i,i,i,i,i,.,.,.,.
Cc1cc2cc3c(cc2nc1SCC(=O)N1c2ccccc2CC1C)OCO3 (stereo not drawn),i,i,-5*,i,i,84%*,i,i,i
O=C(CNC(=S)NC(=O)c1ccccc1)c1ccccc1,i,i,i,i,i,.,.,.,.
